Source: ChEMBL document CHEMBL1147849, “Synthesis and recognition of novel isonucleoside triphosphates by DNA polymerases” (Bioorg Med Chem, 2007)
Activity calls are given as the source filed them. The rule behind the calls is not given here.

What was measured:
[1] = system: Thermus aquaticus; test: Inhibition of Thermus acquaticus DNA polymerase-mediated DNA synthesis assessed as DNA chain termination
Outline: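 Taq polymerase primer extension: 25-mer template (A, T, G or C at the first target site) and 5′-FITC 17-mer primer, 20 pmol each. Buffer was 50 mM KCl, 10 mM Tris–HCl pH 9.0, 1.5 mM MgCl₂, 0.1% Triton X-100. Triphosphate or dNTPs 1 nmol each, 2 U enzyme, 50 °C for 1.5 h. Read-out by denaturing polyacrylamide gel electrophoresis.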

[2] = Inhibition of 9 Nm DNA polymerase-mediated DNA synthesis assessed as DNA chain termination
Outline: (§1)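 25-mer template (four variants, each with A, T, G or C at the first target site) annealed to a 5′-FITC 17-mer primer, 20 pmol each. Annealing was done by cooling quickly from 90 to 0 °C in buffer: 10 mM KCl, 10 mM (NH₄)₂SO₄, 20 mM Tris–HCl pH 8.8, 2 mM MgSO₄, 0.1% Triton X-100. Reactions held triphosphate or dNTPs (1 nmol each) and 2 U polymerase, 50 °C, 1.5 h. Products were resolved by denaturing PAGE.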

[3] = Inhibition of Therminator DNA polymerase-mediated DNA synthesis assessed as DNA chain termination; outline: as §1
[4] = Inhibition of Vent(exo-) DNA polymerase-mediated DNA synthesis assessed as DNA chain termination; outline: as §1
[5] = Inhibition of Deep Vent(exo-) DNA polymerase-mediated DNA synthesis assessed as DNA chain termination; outline: as §1
[6] = Activity of 9 Nm DNA polymerase enzyme
Outline: (§2)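 Kinetics with 9°N DNA polymerase at 0.01 U/µL in the supplier's buffer. Primer was annealed to template 2 (T at the target site), 2 µM primer–template complex, with varying concentrations of dATP or the isonucleoside triphosphate.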

[7] = Ratio of Vmax to Km for 9 Nm DNA polymerase; outline: as §2

## Nc1ncnc2c1ncn2[C@@H]1CO[C@H](COP(=O)(O)OP(=O)(O)OP(=O)(O)O)[C@H]1O
[1]
  Activity: Active
[2]
  Activity: inactive
[3]
  Activity: inactive
[4]
  Activity: inactive
[5]
  Activity: Active

## C=CCOC[C@@H]1O[C@@H](COP(=O)(O)OP(=O)(O)OP(=O)(O)O)[C@H](O)[C@H]1n1cc(C)c(=O)[nH]c1=O
[1]
  Activity: Active
[2]
  Activity: Active

## Cc1cn([C@H]2CO[C@@H](CCOP(=O)(O)OP(=O)(O)OP(=O)(O)O)[C@@H]2O)c(=O)[nH]c1=O
[1]
  Activity: Active
[2]
  Activity: Active

## Nc1ccn([C@H]2CO[C@@H](CCOP(=O)(O)OP(=O)(O)OP(=O)(O)O)[C@@H]2O)c(=O)n1
[1]
  Activity: Active
[2]
  Activity: Active

## Nc1ncnc2c1ncn2[C@H]1C[C@H](O)[C@@H](COP(=O)(O)OP(=O)(O)OP(=O)(O)O)O1
[6]
  Km: 0.78 µM
  Vmax: 6.73 %/min
[7]
  Vmax/Km: 8.63e+06 M⁻¹

## Nc1nc2c(ncn2[C@H]2CO[C@@H](CCOP(=O)(O)OP(=O)(O)OP(=O)(O)O)[C@@H]2O)c(=O)[nH]1
[1]
  Activity: Active
[2]
  Activity: Active
